Measurements taken from article PMC2780016 (Journal of medicinal chemistry, 2009).
“Also recorded” adds a separate entry of the source.

Tests used:
Format in all cases: biochemical
[1] = biological target: T1, human liver CE, hCE1 (CES1) (Homo sapiens, UniProt P23141); experiment: Inhibition of hCE1 hydrolysis of 3; conditions: for Ki: read-out: hCE1 Ki ± SE, substrate 3 (o-nitrophenyl acetate); for inhibition of hCE1 (in words): substrate 3
T1 sequence (P23141 18-567): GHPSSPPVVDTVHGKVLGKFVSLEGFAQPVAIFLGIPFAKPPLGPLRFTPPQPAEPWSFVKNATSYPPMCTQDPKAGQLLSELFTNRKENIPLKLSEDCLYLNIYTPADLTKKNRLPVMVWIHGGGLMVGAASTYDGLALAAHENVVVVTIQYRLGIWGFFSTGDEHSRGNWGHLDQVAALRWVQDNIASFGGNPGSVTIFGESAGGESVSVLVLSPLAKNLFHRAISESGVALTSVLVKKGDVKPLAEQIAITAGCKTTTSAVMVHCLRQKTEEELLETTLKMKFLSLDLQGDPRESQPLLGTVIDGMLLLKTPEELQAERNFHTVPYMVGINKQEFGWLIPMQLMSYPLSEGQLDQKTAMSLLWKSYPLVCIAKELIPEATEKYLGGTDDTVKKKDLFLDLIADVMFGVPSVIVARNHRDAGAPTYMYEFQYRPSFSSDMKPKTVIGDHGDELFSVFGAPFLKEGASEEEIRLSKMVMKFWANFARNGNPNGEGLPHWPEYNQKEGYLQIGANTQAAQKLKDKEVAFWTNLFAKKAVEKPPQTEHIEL

[2] = biological target: T2, human intestinal CE (hiCE, CES2) (Homo sapiens, UniProt O00748)
T2 sequence (O00748 27-559): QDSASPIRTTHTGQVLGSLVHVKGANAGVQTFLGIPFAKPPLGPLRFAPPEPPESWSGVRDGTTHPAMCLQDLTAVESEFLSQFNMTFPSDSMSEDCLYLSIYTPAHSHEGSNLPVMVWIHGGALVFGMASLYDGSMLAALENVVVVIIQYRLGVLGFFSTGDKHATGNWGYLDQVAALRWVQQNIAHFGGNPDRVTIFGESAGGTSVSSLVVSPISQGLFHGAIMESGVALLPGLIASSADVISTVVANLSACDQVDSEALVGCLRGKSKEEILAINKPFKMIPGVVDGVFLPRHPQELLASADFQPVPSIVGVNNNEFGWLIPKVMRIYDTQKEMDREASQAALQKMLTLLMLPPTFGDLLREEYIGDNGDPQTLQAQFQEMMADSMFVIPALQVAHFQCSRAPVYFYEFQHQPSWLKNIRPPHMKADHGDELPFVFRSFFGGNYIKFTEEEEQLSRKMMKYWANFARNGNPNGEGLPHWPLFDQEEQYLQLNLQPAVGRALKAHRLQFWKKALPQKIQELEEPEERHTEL

hiCE = biological target: T3, hiCE (Homo sapiens, UniProt O00748); experiment: Inhibition of the metabolism of heroin and cocaine; conditions: data not shown; Hatfield et al, manuscript in preparation
T3 sequence (O00748 27-559): T2 sequence (O00748 27-559)

hAChE = hAChE (Homo sapiens, UniProt P22303); experiment: Inhibition of acetylcholinesterase, acetylthiocholine substrate; conditions: data not shown
hAChE, sequence (P22303 32-614): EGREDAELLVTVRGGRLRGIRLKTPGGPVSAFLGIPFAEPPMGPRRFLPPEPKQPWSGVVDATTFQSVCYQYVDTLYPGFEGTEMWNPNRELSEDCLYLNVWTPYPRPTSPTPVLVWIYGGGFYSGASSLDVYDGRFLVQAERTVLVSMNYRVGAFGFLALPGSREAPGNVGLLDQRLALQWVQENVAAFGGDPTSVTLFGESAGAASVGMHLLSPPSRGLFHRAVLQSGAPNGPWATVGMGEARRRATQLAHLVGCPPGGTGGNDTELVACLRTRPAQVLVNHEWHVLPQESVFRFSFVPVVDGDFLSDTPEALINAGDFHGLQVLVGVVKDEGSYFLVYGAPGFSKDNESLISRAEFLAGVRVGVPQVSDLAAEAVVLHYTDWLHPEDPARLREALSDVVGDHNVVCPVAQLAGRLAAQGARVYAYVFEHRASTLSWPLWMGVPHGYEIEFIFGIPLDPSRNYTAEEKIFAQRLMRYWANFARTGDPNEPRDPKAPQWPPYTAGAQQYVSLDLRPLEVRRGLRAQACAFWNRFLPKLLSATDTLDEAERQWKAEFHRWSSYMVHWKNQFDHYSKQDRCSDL
How it was run: (§1)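 Purified human AChE and BChE were obtained commercially. Test compounds were dissolved in DMSO (stock typically 10mM) immediately before analysis. Inhibition was measured by the previously reported method, with acetylthiocholine as substrate for hAChE and butyrylthiocholine for hBChE.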

hBChE = hBChE (Homo sapiens, UniProt P06276); experiment: Inhibition of butyrylcholinesterase, butyrylthiocholine substrate; conditions: data not shown
hBChE, sequence (P06276 29-602): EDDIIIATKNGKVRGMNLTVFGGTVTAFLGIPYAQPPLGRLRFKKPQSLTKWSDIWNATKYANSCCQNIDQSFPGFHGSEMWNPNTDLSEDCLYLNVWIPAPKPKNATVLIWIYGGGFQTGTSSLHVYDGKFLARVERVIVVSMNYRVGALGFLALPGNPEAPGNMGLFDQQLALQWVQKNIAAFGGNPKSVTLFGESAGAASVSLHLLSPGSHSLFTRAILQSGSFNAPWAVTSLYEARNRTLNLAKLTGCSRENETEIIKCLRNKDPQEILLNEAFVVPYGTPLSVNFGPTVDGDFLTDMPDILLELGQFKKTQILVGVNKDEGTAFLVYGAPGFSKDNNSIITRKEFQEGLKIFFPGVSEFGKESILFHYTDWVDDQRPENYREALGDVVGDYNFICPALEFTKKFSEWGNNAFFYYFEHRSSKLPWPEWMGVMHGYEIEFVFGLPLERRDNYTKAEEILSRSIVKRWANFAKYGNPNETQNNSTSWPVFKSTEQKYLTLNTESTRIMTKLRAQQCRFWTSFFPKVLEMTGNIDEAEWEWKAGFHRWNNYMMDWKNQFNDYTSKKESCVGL
How it was run: as §1

Compound	inhibition of hCE1 (in words) [1]	inhibition of hAChE (in words) (hAChE)	inhibition of hiCE (in words) ([2]; substrate 3)	inhibition of hBChE (in words) (hBChE)	further results
4,6-dimethyl-N1,N3- diphenylbenzene-1,3- disulfonamide [compound 4]	–	–	–	–	Ki [1]: > 100 µM
O=S(=O)(Nc1ccc(NS(=O)(=O)c2ccc(Cl)cc2)cc1)c1ccc(Cl)cc1 [compound 11, N,N'-(1,4-phenylene)bis(4-chlorobenzenesulfonamide)]	weak activity	–	–	–	fold more potent against hiCE than hCE1 ([2]; ratio of Ki values hCE1 vs hiCE, substrate 3): over 250 fold
O=S(=O)(Nc1ccc(NS(=O)(=O)c2cccc(Br)c2)cc1)c1cccc(Br)c1 [compound 18, N,N'-(1,4-phenylene)bis(3-bromobenzenesulfonamide)]	–	–	–	–	inhibition of the metabolism of heroin and cocaine (in words) (hiCE): can also inhibit the metabolism of heroin and cocaine
O=S(=O)(Nc1ccc(NS(=O)(=O)c2cc(Cl)c(Cl)cc2Cl)cc1)c1cc(Cl)c(Cl)cc1Cl [compound 28, N,N'-(1,4-phenylene)bis(2,4,5-trichlorobenzenesulfonamide)]	inactive	inactive	did not inhibit the enzyme; also recorded: loss of biological activity; also recorded: do not inhibit hiCE; also recorded: inactive	inactive	–
O=C(O)c1ccc(S(=O)(=O)Nc2ccc(NS(=O)(=O)c3ccc(F)cc3)cc2)cc1 [compound 39, 4-(N-(4-(4-fluorophenylsulfonamido)phenyl)sulfamoyl) benzoic acid]	inactive	inactive	did not inhibit the enzyme; also recorded: do not inhibit hiCE; also recorded: inactive	inactive	–
CNC(=O)c1ccc(S(=O)(=O)Nc2ccc(NS(=O)(=O)c3ccc(F)cc3)cc2)cc1 [compound 41, 4-(N-(4-(4-fluorophenylsulfonamido)phenyl)sulfamoyl)-N-methyl benzamide]	inactive	inactive	did not inhibit the enzyme; also recorded: do not inhibit hiCE; also recorded: inactive	inactive	–
O=S(=O)(Nc1c(F)c(F)c(NS(=O)(=O)c2ccc(Br)cc2)c(F)c1F)c1ccc(Br)cc1 [compound 54, N,N'-(2,3,5,6-tetrafluoro-1,4-phenylene) bis(4-bromobenzenesulfonamide)]	–	–	–	–	inhibition of the metabolism of heroin and cocaine (in words) (hiCE): can also inhibit the metabolism of heroin and cocaine
O=S(=O)(Nc1ccc2c(c1)Cc1cc(NS(=O)(=O)c3ccccc3)ccc1-2)c1ccccc1 [compound 56]	–	–	–	–	fold more potent at inhibiting hiCE than compound 8 ([2]; comparison of inhibition constants of 8 and 56): ~11 fold
N,N'-(1,4-phenylene)bis(4-fluoro-2-methyl benzene sulfonamide) [compound 36]	–	–	–	–	Ki [1]: > 100 µM; Ki ([2]; read-out: hiCE Ki ± SE, substrate 3 (o-nitrophenyl acetate)): 0.273 ± 0.033 µM
